Screening data deposited in PubChem by several laboratories.
In the library only some 5.6% were active in any assay of this set; here they are far more common.
XBP1 UPR activ: activators of adaptive XBP1 UPR arm, primary screen, cell-based, CHO-XBP1 luciferase reporter, luminescence, uHTS | 330,000 compounds, 0.33% hits | IRE1-XBP1 UPR activation; percent of tunicamycin response, DMSO as zero | activation, % at 20 µM | AID 463104, 2010;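 active = versus positive control, 20 µM dose yields 30% or more activation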;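 note: 100% = tunicamycin at 10 µg/mL and 0% = DMSO only wells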
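Assay system: IRE1-XBP1 luciferase reporter CHO line. Input: 1000 cells/well. Buffer or medium: F12 with 10% serum. Doses: 20 µM, 1% DMSO. Times: overnight seeding at 37 °C, 6 h compound treatment at 37 °C. Technique: Steady-Glo luciferase glow luminescence, 10 min after reagent addition.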
CHOP UPR activ: activators of apoptotic CHOP UPR arm, primary screen, cell-based, CHO-CHOP luciferase reporter, luminescence, uHTS; activation, % at 10 µM; AID 449763, 2010; 330,000 compounds, 0.34% hits; UPR activation; percent of tunicamycin response over DMSO baseline;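 active = at 10 µM dose, activation of 40% or more, normalized to positive control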;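 note: 100% = tunicamycin at 10 µg/mL and 0% = DMSO alone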
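Material: CHO-CHOP cells, stable luciferase reporter of PERK-eIF2a-CHOP signalling; quantity: 500 reporter cells seeded per well; buffer or medium: F12 medium containing 10% fetal bovine serum; compound: one dose, 10 µM in 0.5% DMSO; incubation: 6 h compound treatment, 37 °C; measured by: Steady-Glo luciferase luminescence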
CHOP inhibitor: inhibitors of CHOP promoter induction, primary screen, cell-based, unfolded protein response, luciferase reporter; CHO-K1 CHOP-promoter luciferase, tunicamycin-induced, 15-18 h; inhibition, % at 10 µM; 220,000 compounds, 3.8% hits; AID 2732, 2010;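 active = compounds that reduced the stress-induced luciferase reporter signal by more than about 70% of percent inhibition, limit read from the data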;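 note: 0% = tunicamycin plus vehicle and 100% = wells without tunicamycin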
MPTP inh: mitochondrial permeability transition pore inhibitors, primary screen, biochemical, isolated mouse mitochondria, absorbance; Ca2+ swelling absorbance, 30 min; inhibition, % at 10 µM; 360,000 compounds, 1.4% hits;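 active = inhibition of 50% or more, scaled per plate between neutral and stimulator controls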;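 note: 0% = DMSO wells given calcium and 100% = 1 mM EGTA wells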
GRIN3A LBD mod: binders of NR3A ligand-binding domain, primary screen, biophysical, differential scanning fluorimetry, uHTS. Glutamate receptor ionotropic, NMDA 3A (GRIN3A) ligand-binding domain. NR3A LBD differential scanning fluorimetry, Tm shift; 0% = protein alone, 100% = glycine-bound protein. Tm shift relative to glycine control, % at 25 µM. 340,000 compounds, 2.5% hits. AID 1259313, 2017;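 active = melting temperature shift of at least 10% of the positive control shift, at one fixed dose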
aDG glyco up: activators of alpha-DG glycosylation, primary screen, uHTS, Pro5-aDG cells, AlphaScreen. alpha-DG glycosylation AlphaScreen (IIH6); 0% Pro5, 100% B10-LARGE cell signal. activation, % at 10 µM. 360,000 compounds, 0.22% hits. AID 624168, 2012;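 active = activation of at least 8% versus controls, or a plate z-score of at least 8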;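 note: Pro5 are CHO cells carrying HIG-tagged alpha-DG that lacks glycosylation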
* = called active by the depositor; / = no result shown.

SMILES | XBP1 UPR activ | CHOP UPR activ | CHOP inhibitor | MPTP inh | GRIN3A LBD mod | aDG glyco up
CC(C)CC(=O)N1CCN(c2ccc(NC(=O)c3ccco3)cc2)CC1 | -8 | 1 | / | 1 | 13* | 0
Cc1cc(CCNC=O)c(C)c2c1oc1ccccc12 | / | / | / | 5 | 13* | 0
O=c1c2ccccc2nc(COc2ccccc2)n1/N=C/c1cc([N+](=O)[O-])ccc1O | -1 | 1 | 64 | 49 | 22* | 0
Cc1cccc(N2CCN(C(=O)Cn3cccc3C(=O)c3ccccc3)CC2)c1C | -4 | -1 | 71* | 1 | -1 | 0
O=C1/C(=C/c2cccs2)SC(=S)N1c1cccc(O)c1 | 10 | 2 | -7 | 12 | 2 | 0
CN(CC(=O)Nc1ccccc1Cl)CC(=O)N1CCc2ccccc21 | -4 | -1 | / | -1 | 4 | 0
Cc1ccc(C)c(-n2nnnc2SCC(=O)c2ccc3c(c2)NC(=O)CO3)c1 | -1 | -1 | 81* | 4 | -3 | 0
COC(=O)[C@]12CCCCC=C1N(Cc1ccc(Cl)cc1Cl)C(=O)[C@H](CC(=O)N1CCN(C(=O)C3CC3)CC1)C2 | / | / | / | -2 | / | 0
CC(C(=O)Nc1ccc(C(=O)O)cc1)N1C(=O)c2ccccc2C1=O (centres undefined) | 4 | -2 | -39 | 2 | -1 | 0
FC(F)(F)c1ccccc1Cc1c(C2CCCCC2)nc2c3ccccc3ccn12 | / | / | / | 2 | / | 0
Cc1ccc(C(=O)O/N=C\c2ccc(N3CCCCC3)c([N+](=O)[O-])c2)cc1 | 0 | 0 | 12 | 0 | -1 | 1
CC(=O)Nc1ccc(C(=O)NCCc2ccccc2)cc1 | 4 | 5 | 10 | 0 | 16* | 0
CNc1cc(C)nc(-n2nc(C)cc2C)n1 | 1 | 2 | 40 | 0 | 11* | 1
CCN(Cc1ccncc1)C(=O)c1cc(COc2c(F)cccc2F)on1 | -5 | -1 | / | 1 | 32* | 0
Cc1cc(C)cc(NS(=O)(=O)c2ccc(NC(=S)NC(=O)c3ccc(Br)o3)cc2)c1 | 1 | -1 | 59 | 1 | 18* | 0
O=C1C2ON(c3ccccc3)C(c3ccccn3)C2C(=O)N1c1ccc(Br)cc1 (centres undefined) | -6 | -1 | -13 | -1 | -11 | 0
O=C(NNC(=O)c1cc2ccccc2cc1O)Nc1ccc(Br)cc1 | 0 | 2 | / | 35 | 19* | 1
COc1ccc(S[C@@H](CCN2CC[C@H](O)CCC2=O)c2ccccc2)cc1 | -1 | 1 | / | -2 | 0 | 0
CCOc1ccc(NS(=O)(=O)c2c(C(=O)N3CCCCCC3)c(C)n(C)c2C)cc1 | -6 | 1 | / | 0 | 7 | 0
CC(C)(C)c1cc(C(F)(F)F)nc(SCCCNC(=O)c2ccco2)n1 | -3 | -1 | 86* | 6 | 1 | 0
Cc1[nH]c(=S)[nH]c(=O)c1CCCO | 0 | -2 | 11 | 0 | -1 | 0
Cc1ccc(C(=O)NCCn2c(N)c(C#N)c3nc4ccccc4nc32)cc1 | -1 | 1 | -14 | 1 | -2 | 1
Cc1cc(C(=O)OCC(=O)N(CC(C)C)c2c(N)n(Cc3ccccc3)c(=O)[nH]c2=O)c(C)o1 | 0 | 0 | / | -2 | -1 | 0
O=[N+]([O-])c1cc(-c2ccn[nH]2)ccc1Cl | -1 | 0 | 30 | 0 | 15* | 0
O=C(Nc1ccc(S(=O)(=O)N2CCCC2)cc1)c1cnccn1 | -4 | 0 | 9 | -1 | -1 | 0
SMILES | XBP1 UPR activ | CHOP UPR activ | CHOP inhibitor | MPTP inh | GRIN3A LBD mod | aDG glyco up
CCOC(=O)c1ccc(NC(=O)Cn2nnc(-c3ccccc3C)n2)cc1 | 0 | 3 | 54 | 34 | 13* | 0
COc1ccc(Nc2cc(Nc3cccc(OC)c3)ncn2)cc1 | 1 | 4 | / | 0 | 27* | 0
COCc1ccc(C(=O)N2CCCC(N(C)CCc3ccc(OC)c(OC)c3)C2)s1 (centres undefined) | -5 | 0 | / | 0 | 14* | 0
O=C(COc1ccccc1)Nc1ccncc1 | 6 | 2 | 3 | -4 | 4 | 0
CCOC(=O)/C=C/COc1ccccc1[N+](=O)[O-] | 0 | 7 | -13 | 0 | 2 | 0
COC(=O)c1ccccc1NC(=O)/C=N/O | 2 | 1 | 19 | 1 | 1 | 0
COc1ccc(C(=O)COC(=O)c2ccc(OC)c(OC)c2)cc1OC | 0 | 1 | 75* | 0 | -4 | 0
Cc1cc(C)nc(SCC(=O)N/N=C/c2cc(C)n(-c3ccccc3C)c2C)n1 | 1 | 6 | 47 | 3 | 11* | 0
CCOc1ccc(Oc2ccc(C(F)(F)F)cc2N)cc1 | -2 | 5 | 78* | 6 | -10 | 0
c1ccc(CSc2nc3ncccn3n2)cc1 | -1 | 0 | / | -1 | 1 | 0
Cc1cc(C)cc(Oc2ccccc2/C=N\O)c1 | 0 | -1 | 73* | -2 | -55 | 0
CC(=O)c1c(C)[nH]c(C(=O)OC(C)C(=O)NC2CCCCC2)c1C (centres undefined) | / | / | / | -1 | / | 0
Cc1cccc(NC(=O)CN2C(=O)S/C(=C\c3ccc(O)c([N+](=O)[O-])c3)C2=O)c1 | -2 | 0 | 13 | 2 | 1 | 0
O=C(CNc1cc(S(=O)(=O)N2CCOCC2)ccc1N1CCCC1)Nc1ccc(Cl)cc1 | / | / | / | 0 | -2 | 0
COC1=CCC2([N+](=O)[O-])CN(CCO)CC1([N+](=O)[O-])C2 (centres undefined) | -3 | 0 | 8 | -2 | -1 | 0
CCOc1ccc(/C=N/NC(=O)c2nnn(-c3nonc3N)c2CN2CCC(C)CC2)cc1 | -7 | 4 | / | 3 | 11* | 0
Cc1ccc(C)c(N2CCN(C(=S)Nc3ccc4nc(N5CCN(C)CC5)cc(C)c4c3)CC2)c1 | 5 | 1 | 77* | 3 | 0 | 0
